Only some compounds are listed: those with a hit (about 2.3% of all), similar ones and a draw of the others.
V1R ag counter: V1a receptor agonism, counter-screen for OXTR agonists | hit rate 0.25% among 320,000 | activation, % at 3 µM | CHO-V1R cells, Fluo-8 calcium fluorescence, agonist mode; 0% DMSO, 100% 3 nM vasopressin;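 active = activation above the mean activation of all tested compounds plus 3 SD, per screening run, cut at about 20% in these data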;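 note: signal is peak over basal fluorescence ratio across a 100 second FLIPR read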
Target sequence (P37288 whole entry, looked up): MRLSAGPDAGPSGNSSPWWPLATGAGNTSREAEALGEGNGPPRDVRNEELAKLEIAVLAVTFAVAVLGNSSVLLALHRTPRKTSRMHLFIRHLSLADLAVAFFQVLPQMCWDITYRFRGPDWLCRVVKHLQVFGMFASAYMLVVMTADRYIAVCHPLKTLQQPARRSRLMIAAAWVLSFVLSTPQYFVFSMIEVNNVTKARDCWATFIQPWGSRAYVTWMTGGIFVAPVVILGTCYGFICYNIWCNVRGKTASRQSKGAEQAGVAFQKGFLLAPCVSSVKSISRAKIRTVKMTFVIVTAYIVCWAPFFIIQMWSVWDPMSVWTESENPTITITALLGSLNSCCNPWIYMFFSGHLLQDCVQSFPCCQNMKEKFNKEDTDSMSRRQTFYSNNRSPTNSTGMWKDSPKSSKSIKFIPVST
TAAR1 antagonist: antagonists of human TAAR1; Q96RJ0; CHO RD-HGA16 TAAR1, Fluo-8 calcium fluorescence, antagonist; inhibition, % at 3 µM; hit rate 1.5% among 360,000; AID 624466;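 active = inhibition above a per-plate cutoff, the mean inhibition of test compounds on that plate plus 3 SD, cut at about 49% in these data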
Target sequence (Q96RJ0 whole entry, looked up): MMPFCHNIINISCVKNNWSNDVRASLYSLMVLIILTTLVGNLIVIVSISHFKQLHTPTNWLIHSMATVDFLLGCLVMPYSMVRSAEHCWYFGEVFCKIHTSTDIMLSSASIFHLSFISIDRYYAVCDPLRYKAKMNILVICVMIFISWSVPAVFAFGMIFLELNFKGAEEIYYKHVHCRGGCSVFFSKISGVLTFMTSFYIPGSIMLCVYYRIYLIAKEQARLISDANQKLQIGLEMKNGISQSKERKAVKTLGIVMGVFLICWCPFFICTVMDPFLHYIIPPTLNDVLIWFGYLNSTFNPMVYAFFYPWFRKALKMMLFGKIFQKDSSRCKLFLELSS
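Test system: hTAAR1-expressing CHO RD-HGA16 cells, Gα16-coupled; Probe or stimulus: EC80 β-phenethylamine stimulus; Compound dosing: single nominal final test compound concentration of 3 µM; Timing: 140 s kinetic read after compound, 140 s after agonist; Signal: Fluo-8 calcium-sensitive fluorescence; Measure: % inhibition of agonist calcium response; Controls: DMSO and EC80 PEA controls.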
TAAR1 agonist: agonists of human TAAR1. Q96RJ0. CHO RD-HGA16 TAAR1, Fluo-8 calcium fluorescence; vehicle wells 0%, saturating PEA agonist 100%. activation, % at 3 µM. hit rate 0.99% among 360,000;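 active = activation above the mean activation of all test compounds in the run plus 3 SD, cut at about 38% in these data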
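Benchmarks: low control DMSO, high control PEA (EC100); System: CHO RD-HGA16 cells carrying human TAAR1 plus Gα16; Detection: Fluo-8 fluorescence, 5 s baseline then 140 s kinetic read; Schedule: 17-24 h plating, Fluo-8 75 min 37 °C, 30 min RT; Read-out basis: % activation from peak over basal fluorescence ratio, DMSO-to-PEA scaled.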
OXTR potentiate: potentiators of human oxytocin receptor; P30559; CHO-OTR cells, Fluo-8 calcium fluorescence, potentiator mode; 0% = oxytocin EC15, 100% = EC100; activation, % at 3 µM; hit rate 0.061% among 320,000; AID 2445;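 active = activation above that plate's cutoff, the mean activation of tested compounds plus 3 SD, cut at about 6.6% in these data, passing the limit was not always enough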
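System: human OTR in CHO cells; Also added: sub-maximal oxytocin, roughly EC15; Timing: compound 6 min at room temperature before oxytocin, 100 s read; Technique: Fluo-8 intracellular calcium fluorescence, ex 470-495, em 515-575 nm; Controls: oxytocin EC15 low and EC100 high; Replication: singlicate.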
OXTR ag: activates the human oxytocin receptor | P30559 | CHO-OTR cells, Fluo-8 calcium fluorescence; normalized: DMSO 0%, oxytocin 100% | activation, % at 3 µM | hit rate 0.32% among 320,000 | AID 2435;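 active = activation above the mean of all tested compounds plus 3 SD, cutoff set per screening run, cut at about 20% in these data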;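 note: peak over basal fluorescence ratio from a 100 s FLIPR kinetic read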
OXTR agonist cf: confirmation of human oxytocin receptor agonists. shares compounds with OXTR ag. CHO-OTR cells, Fluo-8 calcium fluorescence, agonist. activation, % at 3 µM. hit rate 20% among 390. AID 434963;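 active = mean activation above about 20% derived from the earlier single-dose screen, limit read from the data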;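 note: peak over minimum fluorescence ratio per well during a 100 second FLIPR read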
V1aR counter 3x: counter-screen for oxytocin receptor agonists: V1a receptor agonists; shares compounds with OXTR ag; CHO-V1R cells, Fluo-8 calcium fluorescence, agonist; activation, % at 3 µM; hit rate 10% among 390;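 active = mean activation over triplicate exceeds the hit threshold set in the earlier primary screen, cut at about 20% in these data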;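 note: peak over basal fluorescence ratio within a 100 second read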
Numbers stand for hits; i = inactive; nt = no result given; ! = not active in a repeat.

SMILES | V1R ag counter | TAAR1 antagonist | TAAR1 agonist | OXTR potentiate | OXTR ag | OXTR agonist cf | V1aR counter 3x
CC(=O)c1ccc(N2CCN(c3ccccc3O)CC2)c([N+](=O)[O-])c1 | i | 50.9 | i | i | 23.4 | i | i
O=C(NCCc1ccccc1)C1(S(=O)(=O)c2ccc(Cl)cc2)CC1 | i | i | i | i | i | nt | nt
CCOc1ccc(/C=C/C2=Cc3c(sc(NC(=O)CSc4n[nH]c(N)n4)c3C#N)C(C)(C)C2)cc1 | i | i | i | i | 27 | i | i
CN(C)CCCN(C(=O)CCc1ccccc1)c1nc2ccc(Cl)cc2s1 | i | i | i | i | 24.2 | i | i
O=C(NC(=S)NNC(=O)[C@H]1C[C@@H]1c1ccccc1)c1ccc(F)cc1 | i | 62.7 | 41.0 | i | 34.7 | 21.6 | 38.8
CC(=O)c1sc(NC(=O)C2(F)C(F)(F)C(F)(F)C(F)(F)C(F)(F)C2(F)F)nc1C | i | i | i | i | 21 | i | i
CCOc1ccc(/C=N/NC(=O)c2ccc(Cn3cc([N+](=O)[O-])cn3)o2)cc1 | i | i | i | i | i | nt | nt
CC(NC(=O)CN1CCOCC1)c1ccccc1 (centres undefined) | i | i | i | i | 20.6 | i | i
CC(=O)N1CCN(CC(=O)Nc2cc(F)ccc2C)CC1 | i | i | i | i | i | nt | nt
CCOC(=O)c1ccc(NS(=O)(=O)c2ccc3c(c2)n(C)c(=O)n3C)cc1 | i | i | i | i | 29.8 | i | i
CCCN1C=CC(=CC=C(C#N)C#N)C=C1 | i | i | i | i | 21 | 23 | 36
Nc1nc2ccccc2n1Cc1ccc(Cl)c(Cl)c1 | i | i | i | i | 25 | i | i
O=C(COc1ccc2ccc(=O)oc2c1)NCCc1c[nH]c2ccc(F)cc12 | i | i | i | i | i | nt | nt
CC(C)(C)c1ccc(S(=O)(=O)N2CCN(C(=O)C(=O)c3cccc(C(F)(F)F)c3)CC2)cc1 | nt | i | i | nt | nt | nt | nt
CN(c1ccc(C(=O)N2CCCCC2)cc1)S(=O)(=O)c1ccccc1 | i | i | i | i | 20.9 | i | i
N=c1n(CC(=O)c2ccc(Br)s2)c2ccccc2n1Cc1ccccc1 | i | i | i | i | 23 | 22 | i
CCN(CC(=O)NCc1ccc(Cl)cc1)C(=O)CSCC(=O)Nc1ccc(C)cc1 | i | i | i | i | i | nt | nt
CCCNC(=O)Cn1c(=O)/c(=C/c2ccc(-c3cccc([N+](=O)[O-])c3)o2)s/c1=C\C(=O)C(C)(C)C | nt | i | i | nt | nt | nt | nt
COc1ccc(CN(C)c2ccc(S(=O)(=O)N3CCN(C)CC3)cc2[N+](=O)[O-])cc1OC | i | i | i | i | 26 | i | i
O=C(N1CCCCC1)N1CCN(S(=O)(=O)c2ccc(Cl)cc2)CC1 | i | i | i | i | 27 | i | i
CCOC(=O)N(C)C[C@H]1OCc2cnnn2CCCC(=O)N([C@@H](C)CO)C[C@@H]1C | nt | i | i | nt | nt | nt | nt
O=C(Nc1ccccc1)N1c2ccccc2SC1c1ccco1 (centres undefined) | nt | i | i | nt | nt | nt | nt
COc1cc(/C=C(\C#N)C(=O)c2c(C)[nH]c3ccccc23)cc(OC)c1OC | i | i | i | i | i | nt | nt
Fc1ccc([C@@H]2CCNC[C@H]2COc2ccc3c(c2)OCO3)cc1 | i | i | i | i | 23! | i | i
O=C(COC(=O)[C@@H]1CC(O)CN1S(=O)(=O)c1ccccc1[N+](=O)[O-])c1ccccc1 (some centres undefined) | i | i | i | i | i | nt | nt
SMILES | V1R ag counter | TAAR1 antagonist | TAAR1 agonist | OXTR potentiate | OXTR ag | OXTR agonist cf | V1aR counter 3x
COC(=O)C1=C(C)N(Cc2ccccc2)C(=NCc2cccc(Cl)c2)N[C@H]1c1cccc(F)c1 | i | nt | nt | i | 22 | i | i
COc1ccc(/C=C2/C(=O)N(c3ccccc3)N=C2C)cc1 | i | nt | nt | i | i | nt | nt
COC(C(=O)Nc1ccc(S(=O)(=O)Nc2ccc(F)cc2)cc1)c1ccccc1 (centres undefined) | i | i | 56 | i | 20 | 23 | i
COC(=O)N[C@H]1CC=C[C@@H]1Cc1cccc(Oc2ccccc2)c1 | nt | i | i | nt | nt | nt | nt
COC(=O)C1=C(C)N(Cc2ccccc2)C(=NCc2ccccc2)N[C@H]1c1cccc(C(F)(F)F)c1 | i | nt | nt | i | 22 | i | i
COC(=O)c1cnc(Nc2nc(C(N)Cc3ccc(Cl)cc3)cs2)nc1C(F)(F)F (centres undefined) | nt | i | i | nt | nt | nt | nt
CN(C)C(CNC(=O)c1ccc(NS(=O)(=O)c2ccc(F)cc2)cc1)c1ccco1 (centres undefined) | i | i | i | i | i | nt | nt
CCCC(=O)Nc1nc(C(=O)OCC)cs1 | i | i | i | i | i | nt | nt
CCn1c2ccccc2c2cc(CNCc3ccc(OC)cc3OC)ccc21 | i | i | 46 | i | 23 | i | i
C=CCNc1ccc2c(c1)OC[C@H](CC(C)C)NS2(=O)=O | nt | i | i | nt | nt | nt | nt
CC(C)C[C@@H]1COc2cc(NCCCN3CCOCC3)ccc2S(=O)(=O)N1 | nt | i | i | nt | nt | nt | nt
Cc1ccc(NS(=O)(=O)c2ccc(C(=O)OCC(=O)N3CCCCC3)cc2)cc1 | i | i | 40.7 | i | 24.4 | i | i
Cc1ccc2nc(N(CCCN(C)C)C(=O)CS(=O)(=O)c3ccccc3)sc2c1 | i | i | i | i | i | nt | nt
COC(=O)c1ccc(NC(=O)Nc2ccc([N+](=O)[O-])cc2)cc1 | i | i | i | i | 19.7 | i | i
CC(=O)N1CCN(c2ccc(NC(=O)c3ccc(Cl)cc3)cc2)CC1 | i | i | i | i | i | nt | nt
CCC(CC)NC(=O)c1nn(Cc2ccccc2)c(=O)c2ccccc12 | i | i | i | i | i | nt | nt
CCOc1ccc(Nc2nc(NCC3CCCO3)c3ccccc3n2)cc1 (centres undefined) | i | i | i | i | 20.1 | i | i
O=C(c1cc(C2CCCCN2S(=O)(=O)c2cccs2)on1)N1CCOCC1 (centres undefined) | nt | i | i | nt | nt | nt | nt
Cc1ccccc1Nc1nc(N)nc(CSc2nc3ccccc3c(=O)n2CCCO)n1 | i | i | i | i | i | nt | nt
COC(=O)c1sc(NC(=O)c2cc(-c3ccccc3)nc3ccccc23)c(C#N)c1C | i | i | i | i | 20 | i | i
COc1ccc(S(=O)(=O)n2nc(OC(C)=O)cc2N)cc1 | i | i | i | i | i | nt | nt
Cc1c(C(=O)N2CCCCC2)c(S(=O)(=O)NCCc2ccccc2)c(C)n1C | i | i | i | i | i | nt | nt
COCCN(Cc1ccc(C)cc1)C(=O)[C@H]1O[C@@H](n2ccc(N)nc2=O)[C@H](O)[C@@H]1O | nt | i | i | nt | nt | nt | nt
COc1ccc(C2=NOC(Cn3nc(-c4ccccc4)cc3C(=O)O)C2)cc1 (centres undefined) | i | i | i | i | i | nt | nt
CC(=O)Nc1ccc(NC(=O)C(C)OC(=O)/C(C#N)=C/c2ccc(N(C)C)cc2)cc1 (centres undefined) | i | i | i | i | 20 | i | i

Source: PubChem (The Scripps Research Institute Molecular Screening Center)
